Source: the EternaBench riboswitch data

Assays:
MS2 coat protein [1] = assay: apparent Kd, MS2 coat protein; higher = weaker binding; RNA-MaP array; tryptophan 2.4 mM where present
Summary of the method: (§1)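 Each design was made on Illumina sequencing-chip clusters by stalled E. coli RNA polymerase and titrated with SNAP-549-labelled MS2 coat protein from 0.7 or 1.5 nM, doubling to 3 µM, in the absence and then the presence of constant ligand. The buffer was 100 mM Tris-HCl pH 7.5, 80 mM KCl, 4 mM MgCl2, BSA, DTT, yeast tRNA and Tween-20. The apparent Kd is the median of filtered per-cluster fits of binding curves, with green signal normalised to red-channel RNA signal and control-cluster median Fmax.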

MS2 coat protein [2] = assay: apparent Kd, MS2 coat protein; higher = weaker binding; RNA-MaP array; theophylline 2 mM where present
Summary of the method: as §1

[3] = designed as: ON switch for tryptophan, no ligand
[4] = ligand present: tryptophan, designed as: ON switch for tryptophan
[5] = designed as: OFF switch for tryptophan, no ligand
[6] = ligand present: tryptophan, designed as: OFF switch for tryptophan
[7] = designed as: OFF switch for theophylline, no ligand
[8] = ligand present: theophylline, designed as: OFF switch for theophylline
[9] = designed as: ON switch for theophylline, no ligand
[10] = ligand present: theophylline, designed as: ON switch for theophylline

In the case of “AAACAUGAGGAUCACCCAUGUUGAGGAUCACGAGGACCGGUACGGCCGCCACUCGACAUGAGGAUCACCCAUGUGAGGAUCACCC”, the “apparent Kd” value (MS2 coat protein [1]; [3]) is reported as 175 nM and the “apparent Kd” value (MS2 coat protein [1]; [4]) is reported as 174 nM.
“AAAUAAACCUCGGCCGCCACUCGCCAUGAGGAUCACCCAUGUAACAUGAGGAUCACCCAUGUACAGAGGACCGGGAGGUCCUAGU” was tested, and the “apparent Kd” value (MS2 coat protein [1]; [3]) was 73 nM and the “apparent Kd” value (MS2 coat protein [1]; [4]) was 100 nM.
With “AACAACUAGUCGGCCGCCACUCAUAAUACAUGAGGAUCACCCAUGUAUACUUGGUUUUUAUAUUUGAGGACCGGGACAGUUGCAU” the “apparent Kd” value (MS2 coat protein [1]; [5]) was 11.6 nM and the “apparent Kd” value (MS2 coat protein [1]; [6]) was 10.5 nM.
For “AAUGUAUGGCACAUGAGGAUCACCCAUGUGCGAGGACCGGUACGGCCGCCACUCGGUCCUGGGAUCUUAUUACUAUACAUUAAUG”, the “apparent Kd” value (MS2 coat protein [1]; [5]) was 11.6 nM and the “apparent Kd” value (MS2 coat protein [1]; [6]) was 24 nM.
“AAUGUAUUCCACAUGAGGAUCACCCAUGUGCGAGGACCGGUACGGCCGCCACUCGGUGUUGGGAUCAGUUCUGAAUACAUUAAUG” was tested, and the “apparent Kd” value (MS2 coat protein [1]; [5]) was 15.9 nM and the “apparent Kd” value (MS2 coat protein [1]; [6]) was 47.5 nM.
For “AAUUAUCAGUCGGCCGCCACUGACACAUGAGGAUCACCCAUGUAACUUGGGAUAAAUUUAAUAAACAGGACCGGGACAAAGGCUA”, the “apparent Kd” value (MS2 coat protein [1]; [5]) was 58.8 nM and the “apparent Kd” value (MS2 coat protein [1]; [6]) was 49.7 nM.
For “AAUUCCGGGUCGGCCGCCACUGAUAUGGCGAGUCCUCGAACUUACAUGAGGAUCACCCAUGUAAACAGGACCGGGACCGCAUGGG”, the “apparent Kd” value (MS2 coat protein [1]; [5]) was 18.5 nM and the “apparent Kd” value (MS2 coat protein [1]; [6]) was 49.1 nM.
For “ACACAAUACAUGAGGAUCACCCAUGUAAAACGAGGACCGGUACGGCCGCCACUCGAAUACUGUAAUCCUCGGAAUAUUAAGUGAA”, the “apparent Kd” value (MS2 coat protein [1]; [5]) was 41 nM and the “apparent Kd” value (MS2 coat protein [1]; [6]) was 35.3 nM.
For “ACAUGAGGAUCACCCAUGUACAUCACCCGACGAGGACCGGUACGGCCGCCACUCGGGUAUAUAUAUACAUCGGGUGGUUUUGCAU”, the “apparent Kd” value (MS2 coat protein [1]; [3]) was 17.6 nM and the “apparent Kd” value (MS2 coat protein [1]; [4]) was 17.3 nM.
“ACGUAGAAGUCGGCCGCCACUGAUUUCAUGUUCAACAUGAGGAUCACCCAUGUACCUUAUGUUAACAGGACCGGGACGUAUACGA” was tested, and the “apparent Kd” value (MS2 coat protein [1]; [3]) was 298 nM and the “apparent Kd” value (MS2 coat protein [1]; [4]) was 55 nM.
In the case of “UAUAUAUUGAUGGAUACCAGCAGAGAAAACGUUUAUCCUAACAUGAGGAUCACCCAUGUAUGCCCUUGGCAGCUGUUGAUAUAUA”, the “apparent Kd” value (MS2 coat protein [2]; [7]) is reported as 22.2 nM and the “apparent Kd” value (MS2 coat protein [2]; [8]) is reported as 32.6 nM.
In the case of “UCGUGUAUAUCGGAUACCAGUGAGAACGAUACAUGAGGAUCACCCAUGUGAGUUGAUGUACACCCUUGGCAGCUGUAUAUAUCUA”, the “apparent Kd” value (MS2 coat protein [2]; [9]) is reported as 25 nM and the “apparent Kd” value (MS2 coat protein [2]; [10]) is reported as 16.3 nM.
In the case of “UGAUCCUACAGAGAUACCAGUGCCACUGAGUGACCAGACACAUGAGGAUCACCCAUGUAACACCCUUGGCAGCUCAACUAAAGGG”, the “apparent Kd” value (MS2 coat protein [2]; [9]) is reported as 22.2 nM and the “apparent Kd” value (MS2 coat protein [2]; [10]) is reported as 80.3 nM.
For “UGAUCCUACAGAGAUACCAGUGCCGCUAGAUAACUAUGCACAUGAGGAUCACCCAUGUAACACCCUUGGCAGCUCAACUAAAGGG”, the “apparent Kd” value (MS2 coat protein [2]; [9]) was 92.2 nM and the “apparent Kd” value (MS2 coat protein [2]; [10]) was 115 nM.
In the case of “UGAUCCUAGACUGAUACCAGUCAUGAGUACAUGAGGAUCACCCAUGUCCAGGGACUCAAUGACCCUUGGCAGCAGAACCUAGUUC”, the “apparent Kd” value (MS2 coat protein [2]; [9]) is reported as 193 nM and the “apparent Kd” value (MS2 coat protein [2]; [10]) is reported as 147 nM.
With “UGGUCACUAGGAGAUACCAGCCGACAUGAGGAUCACCCAUGUAACCGGCGUCCUCCCUUAGGCCCUUGGCAGCUCGUAGUUGCUC” the “apparent Kd” value (MS2 coat protein [2]; [7]) was 12.2 nM and the “apparent Kd” value (MS2 coat protein [2]; [8]) was 156 nM.
For “UGUAACAUGAGGAUCACCCAUGUGAGUGAUACCAGACUAGUGUUGGUCCCUUGGCAGCACGCUGGGCGAGUGUGUAGUCUAUGCG”, the “apparent Kd” value (MS2 coat protein [2]; [9]) was 92.8 nM and the “apparent Kd” value (MS2 coat protein [2]; [10]) was 120 nM.
With “UGUAUGUGAUCUGAUACCAGUCCAACUGGUAAAACAUGAGGAUCACCCAUGUAAAAUUGGGACCCUUGGCAGCAGAUCGCAUACU” the “apparent Kd” value (MS2 coat protein [2]; [9]) was 534 nM and the “apparent Kd” value (MS2 coat protein [2]; [10]) was 28.4 nM.
With “UGUAUGUGAUGUGAUACCAGUCCAAUACUGGUAACAUGAGGAUCACCCAUGUAAUGAUGGGACCCUUGGCAGCACAUCGCAUACU” the “apparent Kd” value (MS2 coat protein [2]; [9]) was 212 nM and the “apparent Kd” value (MS2 coat protein [2]; [10]) was 111 nM.
With “UGUAUGUGAUUUGAUACCAGUUCUGCUGGUAAAACAUGAGGAUCACCCAUGUUACUUUGGGACCCUUGGCAGCAAAUCGCAUACU” the “apparent Kd” value (MS2 coat protein [2]; [9]) was 201 nM and the “apparent Kd” value (MS2 coat protein [2]; [10]) was 13.9 nM.
“UUAAGAGGCUAUCCACUUUGAUUUUGUGAUACCAGAAUAAUUUUAUUCCCUUGGCAGCAUGACAUGAGGAUCACCCAUGUGUCUU” was tested, and the “apparent Kd” value (MS2 coat protein [2]; [9]) was 37.4 nM and the “apparent Kd” value (MS2 coat protein [2]; [10]) was 72.4 nM.
“UUAUUUAUAAAUGAUACCAGCCGAUUGGCCGCAAAUCCUAACAUGAGGAUCACCCAUGUCGGCCCUUGGCAGCAUUUAUGGGUUU” was tested, and the “apparent Kd” value (MS2 coat protein [2]; [7]) was 76.7 nM and the “apparent Kd” value (MS2 coat protein [2]; [8]) was 722 nM.
